Source: PubChem BioAssay (several laboratories)
NR2E3 ag-1: agonists of human NR2E3 nuclear receptor; Q9Y5X4; CHO-S Gal4-NCOR/VP16-NR2E3 two-hybrid, luciferase; inhibition of corepressor binding, % at 3.98 µM; 360,000 compounds, 0.35% hits; AID 602229;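 active means inhibition above the mean of all tested compounds plus 3 SD, cut at about 70% in these data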;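 further: 0% = DMSO with NR2E3 transfected cells and 100% = cells lacking NR2E3 construct; higher means lower luciferase signal from less NR2E3 corepressor binding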
Target sequence (Q9Y5X4 whole entry, looked up, the tested form may be a part): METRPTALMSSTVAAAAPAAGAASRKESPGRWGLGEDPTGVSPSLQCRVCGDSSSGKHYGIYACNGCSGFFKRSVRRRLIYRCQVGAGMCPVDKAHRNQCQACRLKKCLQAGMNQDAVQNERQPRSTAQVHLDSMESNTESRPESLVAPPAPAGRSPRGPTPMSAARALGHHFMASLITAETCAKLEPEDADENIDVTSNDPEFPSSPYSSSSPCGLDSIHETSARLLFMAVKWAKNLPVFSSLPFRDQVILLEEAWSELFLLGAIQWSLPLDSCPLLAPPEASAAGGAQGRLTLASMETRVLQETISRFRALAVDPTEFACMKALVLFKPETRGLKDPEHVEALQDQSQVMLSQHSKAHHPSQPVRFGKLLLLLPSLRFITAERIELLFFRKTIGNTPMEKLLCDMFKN
NR2E3 ag-2: agonists of human nuclear receptor NR2E3. Q9Y5X4. inhibition of corepressor binding, % at 4.78 µM. 320,000 compounds, 0.12% hits. GST-NR2E3/biotin-RetCOR TR-FRET, 1536-well. AID 2300;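 active means percent inhibition above the cutoff of mean plus 3 SD of all tested compounds, set per screening campaign, cut at about 20% in these data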;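 further: 0% = DMSO wells and 100% = biotin wells as full block of FRET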
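system = GST-tagged NR2E3 plus biotinylated RetCOR corepressor | input = 1.35 nM GST-NR2E3 | also added = 7 nM biotin-RetCOR | schedule = 5 h incubation at 4 °C | measured by = TR-FRET with europium anti-GST and streptavidin-D2, 340 nm excitation | read-out = percent loss of FRET ratio relative to control wells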
MT1-MMP act inh: inhibitors of human MT1-MMP activation; P50281; HT1080 RFP-PRO-GFP cells, GFP/RFP ratio fluorescence, overnight; percent of plate control window, DMSO zero; GFP/RFP ratio change, % at 20 µM; 360,000 compounds, 0.061% hits;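 active means GFP/RFP ratio change of at least 30% with cell ATP level not reduced by more than half and red fluorescence within 50% of control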
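Assay system: RFP-PRO-GFP reporter HT1080 cells; read-out basis: GFP/RFP fluorescence ratio; benchmarks: DMSO wells and RFP-L50D-GFP cells; doses: 20 µM single dose, 1% DMSO; schedule: overnight cell settling, then overnight compound exposure, 37 °C, 5% CO2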
Rev-erbA mod: modulators of human Rev-erb alpha DNA binding; P20393; Rev-erbα–FITC-DNA binding, fluorescence polarization, 90 min; activity, % at 10 µM; 370,000 compounds, 0.79% hits; AID 1259318;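 active means activity above about 14%, limit read from the data; passing the limit was not always enough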;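 further: 0% = DMSO wells with 35 nM protein and 100% = DMSO wells with 750 nM protein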
PG9 binder: PG9 antibody binding by small molecule; TR-FRET gp120-PG9 antibody binding; inhibition, % at 6.7 µM; 360,000 compounds, 0.43% hits; AID 624416; in the data active means inhibition above about 8.5%
SKN-1 inh: inhibitors of C. elegans SKN-1. AID 624304. inhibition, % at 21.8 µM. C. elegans VP596 Pgst-4::GFP/RFP ratio, acrylamide-induced, 24 h. 360,000 compounds, 0.49% hits;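 active means interference check ratio from 0.5 to 1.5 plus GFP to RFP signal ratio inhibition reaching or exceeding a fixed threshold, cut at about 30% in these data, passing the limit was not always enough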
Rev-erbA confirm: Rev-erb alpha (human) modulation, hit confirmation; activation, % at 25 µM; shares compounds with Rev-erbA mod; Rev-erb alpha FITC-DNA binding, fluorescence polarization, 90 min; 3,000 compounds, 61% hits;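 active means activation at or above a set limit, or at least 3 SD above the negative control mean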;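 further: 0% = 35 nM protein with DMSO and 100% = 750 nM protein high control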
RORg DNA counter: counter-screen for Rev-erb alpha modulators: RORgamma DNA binding | 910 compounds, 8% hits | IC50, µM | purified RORgamma protein-FITC-DNA binding, fluorescence polarization | shares compounds with Rev-erbA mod;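 active means Compounds whose fitted half-maximal concentration for disrupting protein-DNA binding is below 10 micromolar; the record names Rev-erb in its text, so the target is in doubt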
An asterisk follows results filed as active; x = no result given; ! = a repeat was not active. Sampled rows, rich in hits. Any-hit rate of the full collection: about 1.9%.

SMILES | NR2E3 ag-1 | NR2E3 ag-2 | MT1-MMP act inh | Rev-erbA mod | PG9 binder | SKN-1 inh | Rev-erbA confirm | others
O=C(Nc1ccc(F)cc1)C(c1ccncc1)N1CCN(c2cccc(C(F)(F)F)n2)CC1 (stereo unspecified) | x | x | -9.5 | -0.1 | -1.0 | 18.0 | x
CN(C)c1ccc(/C=C(\C#N)C(=O)OCC(=O)N(C)C2CCS(=O)(=O)C2)cc1 (stereo unspecified) | 10.8 | -4.5 | -6.4 | 20.0* | -7.3 | 27.7 | 16.3*
CN(C)c1ccc(P(=O)(Nc2cccc(C(F)(F)F)c2)N2CCOCC2)c(NC(=O)c2cccs2)c1 (stereo unspecified) | 2.5 | 3.6 | -14.4 | 32.5* | 0.9 | 16.5 | 2.5
O=C(NCc1cccs1)C1CCCN(S(=O)(=O)c2cccc3ccccc23)C1 (stereo unspecified) | x | x | x | 5.3 | x | x | x
CCC(c1ccc(O)cc1)C(CC)c1ccc(O)cc1 (stereo unspecified) | 3.6 | -0.2 | -5.8 | 33.9*! | 0.1 | 6.9 | 40.8* | RORg DNA counter=>40
COc1ccc(-c2cn(CCCOCc3ccccc3)nn2)cc1 | 7.0 | 3.1 | 6.1 | 2.2 | 0.2 | 7.9 | x
Cc1sc(NC(=O)Cc2ccc3c(c2)OCO3)nc1-c1ccc2c(c1)CCN2C(=O)c1ccccc1F | 0.2 | 5.7 | -5.7 | 44.6* | -1.3 | 7.8 | 53.5*
O=C(CSCc1cccc(Br)c1)N=Nc1c(O)[nH]c2ccccc12 | -9.3 | 1.8 | 4.2 | -1.1 | -1.5 | 15.1 | x
CN(C)/C=N/C1=C(C#N)C(c2cccs2)c2ccc3ccccc3c2O1 (stereo unspecified) | -137.2 | x | -16.9 | 172.8* | -1.2 | 11.3 | 117.2* | RORg DNA counter=>40
O=C(NN1C(=O)/C(=C\c2ccc(O)c([N+](=O)[O-])c2)SC1=S)c1ccccc1Cl | -0.8 | 0.5 | 18.4 | 28.2* | -1.0 | 0.9 | 14.8
CCOC(=O)c1sc2nc(C)nc(NC3CCC(O)CC3)c2c1C (stereo unspecified) | -10.2 | -1.4 | 1.2 | 24.2* | -2.0 | 7.0 | 3.2
Cc1cc2nn(-c3ccc(Cl)cc3)nc2cc1N | -145.9 | -0.5 | 0.1 | -4.9 | -1.9 | 20.4 | x
COc1cccc(NC(=O)CSc2nnc3ccc(-c4ccccn4)nn23)c1 | -7.6 | x | 4.3 | 35.3* | 0.3 | 4.3 | -3.0
O=C(NC(=S)Nc1ccc2oc(-c3ccncc3)nc2c1)c1ccccc1F | -17.5 | -5.2 | 7.4 | 37.1* | -0.7 | 12.5 | 15.7
CCc1ccc2c(c1)NC(=O)C2(C)Cc1ccccc1C#N (stereo unspecified) | 9.7 | x | 1.5 | 2.2 | 0.7 | 8.4 | x
Cc1nc(SCc2nc3c(F)cccc3[nH]2)c2oc3ccccc3c2n1 | -0.5 | x | 2.2 | 29.8* | 4.6 | 1.5 | 38.5* | RORg DNA counter=>40
CC1(c2nnnn2Cc2ccccc2)CN(S(C)(=O)=O)CC(=O)N1Cc1cccs1 (stereo unspecified) | x | x | x | 7.1 | x | x | x
CCC(C)Sc1ccc(-c2nc3cc(C)ccn3c2NC2CCCCC2)cc1 (stereo unspecified) | -16.5 | x | -67.5 | 20.3*! | 5.7 | 14.7 | 19.1*
COCc1cc(N2CCNC[C@@H]2C)ccc1N1CCN(Cc2ccccc2)[C@@H](C)C1 | x | x | x | 3.3 | -1.9 | x | x
CCc1nc2oc3ccc(C)cc3c(=O)c2cc1C(=O)OC | -68.5 | x | -1.1 | 30.2* | -1.6 | 19.1 | 27.0*
CC1=NN(c2ccccc2)C(=O)/C1=C\C=C\c1ccccc1 | -8.6 | 3.9 | 3.6 | -4.3 | -3.4 | -5.1 | x
CC(=O)c1cccc(S(=O)(=O)Nc2ccc3nc(C)sc3c2)c1 | 40.7 | 4.1 | -0.2 | -4.3 | 1.0 | -7.5 | x
CC(COc1ccc(C#N)cc1F)CN1CCC(C(O)(c2ccccc2)c2ccccc2)CC1 (stereo unspecified) | x | x | x | -4.3 | x | x | x
CC(C)N(Cc1nccn1C)C(=O)c1cc(COc2ccc(-n3cncn3)cc2)on1 | -21.7 | 2.3 | 0.8 | -2.9 | -3.6 | -10.2 | x
COCCCNC(=O)c1cn(CCOC)c(=O)c2c1c1ccccc1n2C | -20.2 | 0.7 | -3.4 | 3.2 | 0.9 | 6.7 | x
C#C[C@]1(O)CCC2C3CCC4=Cc5oncc5C[C@]4(C)C3CC[C@@]21C (stereo partly specified) | x | x | x | 6.7 | x | x | x
